Inhibition and Ki data for two molecules are collected here from ChEMBL document CHEMBL1122524, “Cyclopentenyluridine and cyclopentenylcytidine analogues as inhibitors of uridine-cytidine kinase” (J Med Chem, 1984).

In assay [1] the test system is L1210. Nature of the assay: Compound was tested for its ability to inhibit L1210 cell growth after 72 hr at 100 uM concentration. The settings on record: Mus musculus, L1210, 72 h. Format: functional. Put shortly:
(§1)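 L1210 cells are grown as stationary suspension cultures in Fishers medium with 10% heat-inactivated horse serum. Drug exposure is continuous for 72 h. Cell number is counted with a Coulter counter. Percent inhibition is calculated against untreated control cultures.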

Assay [2] has as its system L1210. The assay can be described thus: Compound was tested for its ability to inhibit L1210 cell growth after 72 hr at 500 uM concentration. Format: functional. The settings on record: Mus musculus, L1210, 72 h. Put shortly:
as §1

Assay [3] concerns L1210. Nature of the assay: Compound was tested for its ability to inhibit L1210 cell growth after 72 hr at 1000 uM concentration. Format: functional. The settings on record: Mus musculus, L1210, 72 h. Put shortly:
as §1

Assay [4] deals with T1, Uridine-cytidine kinase 1 (Mus musculus) (UniProt P52623).
T1 sequence (whole entry): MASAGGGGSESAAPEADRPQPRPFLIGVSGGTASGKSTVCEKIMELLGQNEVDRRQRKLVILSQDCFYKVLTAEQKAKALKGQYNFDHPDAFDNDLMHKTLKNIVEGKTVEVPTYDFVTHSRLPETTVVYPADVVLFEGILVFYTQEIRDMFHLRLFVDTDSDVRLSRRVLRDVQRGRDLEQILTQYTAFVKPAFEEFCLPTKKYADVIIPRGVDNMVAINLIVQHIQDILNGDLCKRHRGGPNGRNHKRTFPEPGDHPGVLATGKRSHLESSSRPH
The assay can be described thus: Inhibition of uridine kinase from L1210 cells was evaluated by measuring the retention of phosphorylated product on DE81 filter papers at 1000 uM. Format: functional, cell-based.

In assay [5] the target is T1, Uridine-cytidine kinase 1 (Mus musculus). The assay can be described thus: Inhibition of uridine kinase from L1210 cells was evaluated by measuring the retention of phosphorylated product on DE81 filter papers at 100 uM. Format: functional, cell-based.
For assay [6], the target named is T2, Uridine-cytidine kinase 1 (Mus musculus, UniProt P52623).
T2 sequence (P52623 whole entry): T1 sequence (whole entry)
The assay can be described thus: Binding affinity to uridine kinase from L1210. was determined from the dixon plot. Put shortly:
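Uridine kinase from L1210 cells. Uridine is used at 10, 40 and 200 μM, with inhibitor at 1, 0.5, 0.2 and 0.1 mM. Ki is taken from Dixon plots.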

Assay [7] relates to L1210. Nature of the assay: Compound was tested for its ability to inhibit L1210 cell growth after 72 hr at 0.03 uM concentration. It counts as functional. The settings on record: Mus musculus, L1210, 72 h. Put shortly: as §1

Each structure is given as a SMILES string.

Consider `O=c1ccn([C@@H]2C=C(CO)[C@@H](O)[C@H]2O)c(=O)[nH]1`, for which at 100 µM the inhibition in the assay on L1210 [1] was 2%. Further, the inhibition (in general, the share of the control response that was lost under treatment) at 500 µM in the assay with L1210 [2] was found to be 12%. The inhibition at 1000 µM in the assay with L1210 [3] is 36%. The inhibition is 78% in assay [4] and 35% in assay [5].

Take `Nc1ccn([C@@H]2C=C(CO)[C@@H](O)[C@H]2O)c(=O)n1`: the inhibition at 100 µM in the assay on L1210 [1] came to 99%. Besides, the inhibition at 500 µM in the assay on L1210 [2] is 96%. Also, at 1000 µM the inhibition in the assay with L1210 [3] was 99%. For the same molecule, the Ki (commonly the dissociation constant of the complex between target and ligand, obtained from inhibition or displacement) in assay [6] was 60 µM. In the assay with L1210 [7], this molecule came in with an inhibition at 0.03 µM of 58%. Moreover, the inhibition is 89% in assay [4] and 57% in assay [5].
